Measured values published in publication PMC3586205 (European journal of pharmacology, 2012).
pKi: −log10 of the molar value. Read-outs that look alike come from different tables or passages of the source.

How the values were obtained:
food intake in mice = assay: Feeding behavior: 1-h food intake after 24-h food deprivation; type: in vivo
[1] = tested on: cannabinoid agonist-like effects in mice; assay: In vivo test battery; conditions: doses up to 30 mg/kg (heterodimer 6b i.p.)
How it was run: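 Separate groups of mice per dose received test compound in 95% sesame oil/5% dimethylacetamide i.p. Rectal temperature and baseline tail-flick latency were taken before injection. At 40 min mice were put in photobeam activity chambers for 5 min. Tail-flick and temperature were re-measured immediately on removal. Ring immobility was not run.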

[2] = target: human cannabinoid CB1 receptor (Homo sapiens, UniProt P21554); assay: Cannabinoid CB1 receptor radioligand binding, displacement of [3H]CP55,940
[3] = tested on: spontaneous activity in mice; assay: Spontaneous; type: in vivo
How it was run: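 Separate groups of mice per dose were injected i.v. with vehicle (ethanol:Emulphor-620:saline 1:1:18) or test compound. Five minutes later each was placed in an activity chamber for 10 min. Total photobeam interruptions were counted and expressed as % inhibition of the vehicle group. ED50s were derived by log-dose linear regression, taking 90% inhibition as maximal.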

[4] = tested on: tail flick latency in mice; assay: Tail flick antinociception, mouse test battery; type: in vivo
How it was run: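 Baseline tail-flick latency was taken to radiant heat (bright light) before i.v. injection of vehicle (ethanol:Emulphor-620:saline 1:1:18) or test compound. Latency was re-measured 20 min post-injection with a 10 s cutoff. Result expressed as %MPE = [(test−control latency)/(10−control)] × 100, separate groups per dose.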

[5] = tested on: rectal temperature in mice; assay: Rectal temperature, mouse test battery; type: in vivo
ring immobility in mice = assay: Ring immobility, mouse test battery; type: in vivo; conditions: 30 mg/kg i.v.

human cannabinoid CB1 receptor, sequence (P21554 whole entry): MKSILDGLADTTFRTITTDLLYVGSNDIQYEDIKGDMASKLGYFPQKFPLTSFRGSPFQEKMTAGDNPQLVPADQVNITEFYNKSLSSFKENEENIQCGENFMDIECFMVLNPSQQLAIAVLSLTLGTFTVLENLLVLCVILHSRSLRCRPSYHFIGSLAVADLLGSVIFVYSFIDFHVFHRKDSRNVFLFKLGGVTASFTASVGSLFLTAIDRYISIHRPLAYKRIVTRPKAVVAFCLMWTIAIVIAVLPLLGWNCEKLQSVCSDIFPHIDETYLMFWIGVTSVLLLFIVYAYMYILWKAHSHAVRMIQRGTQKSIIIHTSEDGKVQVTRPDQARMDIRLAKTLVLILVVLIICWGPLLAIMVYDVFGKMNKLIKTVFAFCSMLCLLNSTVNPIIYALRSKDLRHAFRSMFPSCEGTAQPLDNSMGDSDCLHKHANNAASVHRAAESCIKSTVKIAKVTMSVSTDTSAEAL

Cc1c(C(=O)NCCCCCCCN(C)CCCCCCCNC(=O)c2nn(-c3ccc(Cl)cc3Cl)c(-c3ccc(Cl)cc3)c2C)nn(-c2ccc(Cl)cc2Cl)c1-c1ccc(Cl)cc1 [Heterodimer 6b, N,N′-[(methylimino)diheptane-7,1-diyl]bis[5-(4-chlorophenyl)-1-(2,4-dichlorophenyl)-4-methyl-1H-pyrazole-3-carboxamide]]
effect on food intake (food intake in mice; doses up to 30 mg/kg i.p.): failed to alter food intake
activity in test battery when tested alone [1]: inactive

CCCc1cc(C(=O)NN2CCCCC2)cc(-c2ccc(Cl)cc2Cl)c1-c1ccc(Cl)cc1 [Compound O-1788, 4-(4-chlorophenyl)-3-(2,4-dichlorophenyl)–N-(piperidin-1-yl)-5-propylbenzamide]
pKi [2]: 6.78
decrease in feeding compared to vehicle (food intake in mice; 56 mg/kg i.p., 60 min pre-session, significant): 56%
SA, % inhibition of activity of vehicle control group (maximum effect) ([3]; 30 mg/kg i.v.): inactive (30)
%MPE tail flick (maximum effect) ([4]; 30 mg/kg i.v.): inactive (30)
RT, change in rectal temperature (maximum effect) ([5]; 30 mg/kg i.v.): inactive (30)
RI (maximum effect) (ring immobility in mice): inactive (30)
activity in test battery when tested alone [1]: inactive

CC1=CC[C@@H]2[C@@H](C1)c1c(O)cc(C(C)(C)CCCCC(=O)NCCc3ccc(S(N)(=O)=O)cc3)cc1OC2(C)C [Compound O-606, 6-[(6aR,10aR)-1-hydroxy-6,6,9-trimethyl-6a,7,10,10a-tetrahydro-6H-benzo[c]chromen-3-yl]-6-methyl-N-(4-sulfamoyl-phenyethyl)heptanamide]
pKi ([2]; read-out: CB1 Ki (± SEM), displacement of [3H]CP55,940): 7.54
effect on food intake (food intake in mice; i.p., doses not stated in text (Fig. 2)): failed to affect food intake
SA, % inhibition of activity of vehicle control group (maximum effect) ([3]; 100 mg/kg i.v.): 60% (100)
%MPE tail flick (maximum effect) ([4]; 100 mg/kg i.v.): inactive (100)
RT (maximum effect) ([5]; 100 mg/kg i.v.): inactive (100)
